Reference: ChEMBL document CHEMBL5608261, “Pharmacophore Establishment and Optimization of Saturated 1,6-Naphthyridine-Fused Quinazolinones that Inhibit Meningoencephalitis-Causing Naegleria fowleri” (J Med Chem, 2024)
≈ marks a conversion by molar mass, not a printed value. Calls of active or inactive are those of the source. The rule behind the calls is not given here.

What was measured:
[1] = Selectivity index, ratio of CC50 for cytotoxicity against human SH-SY5Y cells to EC50 for anti-amoebic activity against Naegleria fowleri Nf69 (ATCC 30215) assessed as inhibition of amoeba growth; type: toxicity, cell-based; settings: for selectivity ratio: SH-SY5Y cells, read-out: Ratio CC50/EC50
[2] = Protein binding in CD-1 mouse plasma incubated for 4 hrs by equilibrium dialysis based LC-MS/MS analysis; type: ADME, cell-free
Naegleria fowleri [3] = assay: Anti-ameobic activity against Naegleria fowleri TY (ATCC 30107) trophozoites assessed as inhibition of amoeba growth incubated for 48 hrs by CellTiter-Glo assay; type: functional, organism-based
In short: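 TY strain (ATCC 30107) trophozoites, seeded at 1 × 10^4 cells/mL, were exposed 48 h (37 °C, 5% CO2) to vehicle or compound, with concentrations initially 20 to 0.375 μM. CellTiter-Glo luminescence gave % growth inhibition versus controls. EC50 was fit from triplicate runs (n = 3, ± SEM).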

[4] = Kinetic solubility of compound at pH 7.4 incubated for 24 hrs by HPLC analysis; type: physicochemical; settings: buffer, pH 7.4, read-out: Kinetic_solubility
SH-SY5Y = assay: (§1) Cytotoxicity against human SH-SY5Y cells assessed as reduction in cell viability incubated for 72 hrs by CellTiter-Glo assay; type: toxicity, cell-based; settings: sh-sy5y, 72 h
In short: (§2)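 SH-SY5Y cells at 2000 per well attached overnight at 37 °C. Compound from 20 mM DMSO stocks was added in triplicate as a dose series starting at 20 μM, with doxorubicin as positive control.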

[5] = Metabolic stability in CD-1 mouse liver microsomes assessed as half-life incubated for 60 mins by LC-MS/MS analysis; type: ADME, Microsome; settings: 1 h
In short: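 Half-life measured in CD-1 mouse liver microsomes with NADPH over a 60 min exposure.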

[6] = Protein binding in CD-1 mouse plasma assessed as free fraction incubated for 4 hrs by equilibrium dialysis based LC-MS/MS analysis; type: ADME, cell-free
[7] = Stability in CD-1 mouse plasma assessed as half-life measured upto 120 mins by LC-MS analysis; type: ADME, cell-free; settings: 2 h
[8] = Metabolic stability in human liver microsomes assessed as half-life; type: ADME, Microsome
Naegleria fowleri [9] = assay: Anti-ameobic activity against Naegleria fowleri Nf69 (ATCC 30215) trophozoites assessed as inhibition of amoeba growth incubated for 48 hrs by CellTiter-Glo assay; type: functional, organism-based
In short: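 Axenic Nf69 trophozoites were seeded at 1 × 10^4 cells/mL in Nelson's complete medium with 10% heat-inactivated FBS. Compound was added at 20 to 0.375 μM (lower ranges for very potent compounds), with vehicle controls, for 48 h at 37 °C and 5% CO2. CellTiter-Glo luminescence gave % growth inhibition versus controls, and triplicate means were fitted to dose–response curves for EC50.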

[10] = Drug concentration in female CD-1 mouse plasma at 11 mg/kg, iv measured after 4 hrs by LC-MS/MS analysis; type: ADME, organism-based
In short: (§3)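 Female CD-1 mice (n = 3/group) received one bolus of 11 mg/kg (actual dose; 10 mg/kg intended) IV or PO. Plasma was sampled at six time points over 12 h, and brain homogenate was taken at the 12 h end point. […] Mean ± SD.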

[11] = Ratio of drug concentration in female CD-1 mouse brain to plasma at 44 mg/kg, ip measured after 4 hrs by LC-MS/MS analysis; type: ADME, organism-based
In short: (§4)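 Female CD-1 mice (n = 3/group) received one intraperitoneal bolus of 44 mg/kg (actual dose; 50 mg/kg intended). Plasma was sampled at 2 and 4 h and brain homogenate at 4 h. Brain-to-plasma ratio = brain over plasma concentration at 4 h. Mean ± SD.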

[12] = AUCinfinity in female CD-1 mouse at 11 mg/kg, po measured after 12 hrs by LC-MS/MS analysis; type: ADME, organism-based; settings: in vivo; in short: as §3
[13] = Drug concentration in female CD-1 mouse brain at 11 mg/kg, iv measured after 12 hrs by LC-MS/MS analysis; type: ADME, organism-based; settings: read-out: Ct; in short: as §3
[14] = Drug concentration in female CD-1 mouse brain at 44 mg/kg, ip measured after 4 hrs by LC-MS/MS analysis; type: ADME, organism-based; settings: read-out: Ct; in short: as §4
[15] = Drug concentration in female CD-1 mouse plasma at 11 mg/kg, po measured after 12 hrs by LC-MS/MS analysis; type: ADME, organism-based; in short: as §3
[16] = Half-life in female CD-1 mouse at 11 mg/kg, po measured after 12 hrs by LC-MS/MS analysis; type: ADME, organism-based; settings: in vivo; in short: as §3
[17] = Drug concentration in female CD-1 mouse plasma at 11 mg/kg, iv measured after 0.5 hrs by LC-MS/MS analysis; type: ADME, organism-based; in short: as §3
[18] = Volume of distribution in female CD-1 mouse at 11 mg/kg, iv measured after 12 hrs by LC-MS/MS analysis; type: ADME, organism-based; settings: in vivo; in short: as §3
Naegleria fowleri [19] = assay: Anti-ameobic activity against Naegleria fowleri Nf69 (ATCC 30215) trophozoites infected in female CD-1 mouse model assessed as median survival day at 11 mg/kg, ip pre-infected for 48 hrs from day 0 followed by twice daily compound administration from day 2 to day 6 and measured on day 14 post-infection (reference value: 5.4 day ); type: functional; settings: time 13 day
In short: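 Female CD-1 mice (n = 6/group) were infected intranasally with Nf69 trophozoites on day 0. After a 48 h establishment period, they received IP dosing at 11 mg/kg twice daily for 5 days. Infected controls received vehicle only. The study lasted 14 days, with Kaplan–Meier survival, and the brains of survivors were cultured for viable amoeba.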

Naegleria fowleri [20] = assay: Anti-ameobic activity against Naegleria fowleri Nf69 (ATCC 30215) trophozoites infected in female CD-1 mouse model assessed as reduction in infection at 11 mg/kg, ip pre-infected for 48 hrs from day 0 followed by twice daily compound administration from day 2 to day 6 and […]; type: functional, organism-based; settings: time 6.0 day
[21] = Drug concentration in female CD-1 mouse plasma at 44 mg/kg, ip measured after 2 hrs by LC-MS/MS analysis; type: ADME, organism-based; in short: as §4
[22] = Half-life in female CD-1 mouse at 11 mg/kg, iv measured after 12 hrs by LC-MS/MS analysis; type: ADME, organism-based; settings: in vivo; in short: as §3
[23] = Drug concentration in female CD-1 mouse brain at 11 mg/kg, po measured after 12 hrs by LC-MS/MS analysis; type: ADME, organism-based; settings: read-out: Ct; in short: as §3
[24] = AUCinfinity in female CD-1 mouse at 11 mg/kg, iv measured after 12 hrs by LC-MS/MS analysis; type: ADME, organism-based; settings: in vivo; in short: as §3
[25] = Drug concentration in CD-1 mouse brain infected with Naegleria fowleri Nf69 (ATCC 30215) trophozoites assessed as adverse effect at 50 mg/kg, ip pre-infected for 48 hrs from day 0 followed by single bolus compound administration from day 2 to day 6 and measured on day 14 post-infection; type: ADME, organism-based; settings: time 13 day, read-out: Ct
[26] = Drug concentration in female CD-1 mouse plasma at 11 mg/kg, po measured after 2 hrs by LC-MS/MS analysis; type: ADME, organism-based; in short: as §3
[27] = Toxicity in female CD-1 mouse infected with Naegleria fowleri Nf69 (ATCC 30215) trophozoites assessed as adverse effect at 50 mg/kg, ip pre-infected for 48 hrs from day 0 followed by single bolus compound administration from day 2 to day 6 and measured on day 14 post-infection; type: organism-based; settings: in vivo, 312 h, time 13 day
[28] = Drug concentration in female CD-1 mouse plasma at 11 mg/kg, iv measured after 8 hrs by LC-MS/MS analysis; type: ADME, organism-based; in short: as §3
[29] = Drug concentration in female CD-1 mouse plasma at 11 mg/kg, po measured after 8 hrs by LC-MS/MS analysis; type: ADME, organism-based; in short: as §3
[30] = Oral bioavailability in female CD-1 mouse at 11 mg/kg measured after 12 hrs by LC-MS/MS analysis; type: ADME, organism-based; settings: in vivo; in short: as §3
[31] = Drug concentration in female CD-1 mouse plasma at 11 mg/kg, iv measured after 2 hrs by LC-MS/MS analysis; type: ADME, organism-based; in short: as §3
[32] = Drug concentration in female CD-1 mouse plasma at 11 mg/kg, iv measured after 12 hrs by LC-MS/MS analysis; type: ADME, organism-based; in short: as §3
[33] = Drug concentration in female CD-1 mouse plasma at 11 mg/kg, po measured after 0.5 hrs by LC-MS/MS analysis; type: ADME, organism-based; in short: as §3
[34] = Drug concentration in female CD-1 mouse plasma at 11 mg/kg, po measured after 4 hrs by LC-MS/MS analysis; type: ADME, organism-based; in short: as §3
[35] = as §1; type: toxicity, cell-based; settings: SH-SY5Y cells; in short: as §2
[36] = Naegleria fowleri, Nf69 (ATCC 30215), 48 h

For `COc1cc2nc3n(c(=O)c2cc1Cl)CC[C@@H]1[C@@H]3CCCN1CC1COC1`, the “Ratio CC50/EC50” value [1] was > 40.8, the fraction unbound at 4 h ([2]; CD-1, mouse, read-out: PPB (converted)) was 0.26 and the EC50 (Naegleria fowleri [3]) was 470 nM. For the same compound, the solubility kinetic at 24 h [4] was 29.1 µM (≈ 11.3 µg/mL), the CC50 (SH-SY5Y) was > 20000 nM and the t1/2 [5] was 1.26 h. For the same compound, the fraction unbound at 4 h [6] was 0.26, the t1/2 [7] was > 4.82 h and the t1/2 [8] was 1.34 h. It also gave an EC50 (Naegleria fowleri [9]) of 490 nM.

`COc1cc2nc3n(c(=O)c2cc1Cl)CC[C@H]1[C@H]3CCCN1CC1COC1` gave a concentration at 4 h [10] of 281 ng/mL, a BPR [11] of 4.7 and a selectivity ratio [1] of 192. The AUC [12] was 1920 ng·h/mL, the concentration at 12 h [13] was 13.3 ng/g and the PPB ([2]; mouse, 4 h) was 74%. It also gave an EC50 (Naegleria fowleri [3]) of 14 nM, a concentration at 4 h [14] of 9090 ng/g and a concentration at 12 h [15] of 2 ng/mL. It also gave a solubility kinetic at 24 h [4] of 23.9 µM (≈ 9.32 µg/mL), a t1/2 [16] of 1.1 h and a concentration at 0.5 h [17] of 2110 ng/mL. The Vd [18] was 3.7 L/kg, the CC50 (SH-SY5Y) was 2300 nM and the MSD (Naegleria fowleri [19]) was 6.1 days. For the same compound, the Activity (Naegleria fowleri [20]) was “inactive”, the concentration at 2 h [21] was 3850 ng/mL and the t1/2 [5] was 0.803 h. For the same compound, the t1/2 [22] was 1 h, the concentration at 12 h [23] was 10.4 ng/g and the AUC [24] was 5010 ng·h/mL. The concentration at 312 h [25] was ~20 µM, the concentration at 2 h [26] was 459 ng/mL and the Activity [27] was “Non-Toxic”. The concentration at 8 h [28] was 18.1 ng/mL, the concentration at 8 h [29] was 21.1 ng/mL and the F [30] was 38%. For the same compound, the concentration at 2 h [31] was 882 ng/mL, the t1/2 [8] was 1.54 h and the concentration at 12 h [32] was 2.6 ng/mL. The EC50 (Naegleria fowleri [9]; [36]) was 12 nM, the concentration at 0.5 h [33] was 469 ng/mL and the concentration at 4 h [34] was 254 ng/mL.

`COc1cc2nc3n(c(=O)c2cc1Cl)CC[C@@H]1[C@@H]3CCCN1CCOC(C)C` (racemic) showed a selectivity ratio [1] of 22.7, a solubility kinetic at 24 h [4] of 65.7 µM (≈ 26.7 µg/mL) and a CC50 (SH-SY5Y) of 2500 nM. For the same compound, the t1/2 [5] was 0.0517 h and the EC50 (Naegleria fowleri [9]; [36]) was 110 nM.

With `CN1CCC[C@@H]2c3nc4cc(Cl)c(Cl)cc4c(=O)n3CC[C@H]21` (racemic) the selectivity ratio [1] was > 100, the solubility kinetic at 24 h [4] was 138 µM (≈ 46.7 µg/mL) and the CC50 at 72 h [35] was > 20000 nM. It also gave an EC50 (Naegleria fowleri [9]) of 200 nM.

In the case of `CN1CCC[C@@H]2c3nc4ccc(Cl)cc4c(=O)n3CC[C@H]21` (racemic), the “Ratio CC50/EC50” value [1] is reported as > 20, the solubility kinetic at 24 h [4] is reported as 187 µM (≈ 56.8 µg/mL) and the CC50 at 72 h [35] is reported as > 20000 nM. It also gave a t1/2 [5] of 0.308 h and an EC50 (Naegleria fowleri [9]) of 1000 nM.
